Experimental data taken from PubChem BioAssay.
Active and inactive are the calls of the source.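 The calls were made as follows, unless noted: active = viability at or under a set limit in both replicates, limit being median viability minus 3 SD (cut at about 48% in these data, passing the limit was not always enough); inconclusive = at or under the limit in just one replicate; inactive = at or above the limit in both replicates.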

What was measured:
[1] = reduced viability of SK-BR-3 breast cancer cells – cell-based, 24 h, human, pilot screen (AID 572;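 active = viability at or below 10% of carrier control in both of two separate runs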;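 also: compound exposure lasted between 18 and 24 h rather than exactly 24 h; 100% = carrier-treated control wells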); details: SK-BR-3 viability, CellTiter-Glo luminescence, at 10 µM, stronger effect = lower value
[2] = HUVEC growth inhibition – cell-based, human, primary screen (AID 575;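 active = viability at or below 30% in both replicate assays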;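 also: 100% = median of untreated cell wells with 0.1% DMSO on each plate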); details: HUVEC proliferation, CellTiter-Glo luminescence, 72 h; at 10 µM; stronger effect = lower value
Method in brief: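 System – primary HUVEC, no more than 12 passages · Medium – Low-serum (2% FBS) EBM, supplemented · Times – 72 h exposure, 37 °C, 5% CO2, 30 min RT equilibration · Measured by – luminescent ATP assay · Read-out – % viability relative to median vehicle-well signal on each plate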

[3] = H69AR cell proliferation blockers – human, duplicate replicates, primary screen (AID 580); details: H69AR lung tumor cells viability, ATP luminescence, 72 h; at 10 µM; stronger effect = lower value;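 also: 100% = mean luminescence of untreated wells and 0% = no signal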
[4] = MRP1 drug-resistance reversers in H69AR cells – cell-based, doxorubicin co-treatment, pilot screen (AID 601;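 active = viability loss from added drug above about 55%, and viability with drug at most 40%, in both replicates, limit read from the data, passing the limit was not always enough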); details: CellTiter-Glo, 72 h, at 10 µM; for differential viability (reversal): stronger effect = higher value
[5] = yeast transport mutant growth inhibition pilot in 384-well plates, post-Golgi transport modulator project (AID 636; in the data active = inhibition above about 31%); details: absorbance 615 nm, about 18 h, stronger effect = higher value
[6] = growth suppression of yeast trafficking mutant, preliminary HTS, modulators of trafficking downstream of Golgi apparatus project, 1536-format plate, OD 615 nm (AID 637; in the data active = inhibition above about 30%); details: yeast transport mutant growth, absorbance 615 nm, 18 h; stronger effect = higher value
[7] = H69AR cells + 2 uM doxorubicin, measured here: viability with 2 uM doxorubicin, stronger effect = lower value
[8] = H69AR cells, compound alone cytotoxicity

Structure (SMILES)	viability [1]	viability [2]	viability [3]	differential viability (reversal) ([4]; H69AR cells + 2 uM doxorubicin)	viability [4, 7] [%]	viability [4, 8] [%]	inhibition [5]	inhibition [6]
COC(=O)C1=C(C)Nc2ncnn2C1c1ccco1 (stereo not drawn)	80% (inactive)	91.8% (inactive)	85.9% (inactive)	4.73% (inactive)	81.2	85.9	-8.49% (inactive)	4.91% (inactive)
CCOC(=O)C1CCN(c2cc(C)nc3cc(-c4cccc(F)c4)nn23)CC1	86% (inactive)	105% (inactive)	90.4% (inactive)	7.95% (inactive)	82.4	90.4	-3.78% (inactive)	-6.91% (inactive)
CC(C)[N+]1(C)[C@@H]2CC[C@H]1CC(OC(=O)C(CO)c1ccccc1)C2 (stereo partly drawn)	113% (inactive)	96% (inactive)	100% (inactive)	9.31% (inactive)	90.9	100	-6.36% (inactive)	-2.83% (inactive)
CCn1cc(C(=O)O)c(=O)c2cc(F)c(N3CCNCC3)cc21	105% (inactive)	91.1% (inactive)	92.1% (inactive)	3.17% (inactive)	88.9	92.1	-3.77% (inactive)	7.83% (inactive)
COc1ccc(C(=O)CSc2nnc(-c3ccc(C)cc3)o2)cc1	97% (inactive)	110% (inactive)	86.4% (inactive)	-2.64% (inactive)	89	86.4	4% (inactive)	5.09% (inactive)
CN(CCc1ccccn1)c1ncnc2[nH]ncc12	102% (inactive)	116% (inactive)	97.6% (inactive)	9.97% (inactive)	87.6	97.6	-6.62% (inactive)	-2.36% (inactive)
O=C(Nc1ccon1)c1cc(-c2ccccc2)nc2ccccc12	91% (inactive)	104% (inactive)	96.2% (inactive)	-3.19% (inactive)	99.4	96.2	-5.95% (inactive)	-3.27% (inactive)
N#Cc1ccc(CSc2nnc(-c3cccs3)n2-c2ccccc2)cc1	78% (inactive)	78% (inactive)	78% (inactive)	34.1% (inactive)	44	78	-0.82% (inactive)	-7.1% (inactive)
COc1cccc(S(=O)(=O)Nc2ccc(C(=O)N3CCN(C(=O)c4ccco4)CC3)cc2)c1	85% (inactive)	104% (inactive)	86.3% (inactive)	14.7% (inactive)	71.5	86.3	-2.19% (inactive)	-0.97% (inactive)
CCOC(=O)CSc1nc2sc(C)c(C)c2c(=O)[nH]1	98% (inactive)	101% (inactive)	92.2% (inactive)	-15.3% (inactive)	108	92.2	-4.79% (inactive)	13.3% (inactive)
COC(=O)c1c(NC(=O)CCc2ccc(C)o2)sc(C)c1C	112% (inactive)	90.5% (inactive)	81.7% (inactive)	1.81% (inactive)	79.9	81.7	-2.4% (inactive)	1.27% (inactive)
CC(C)(C)c1ccc(C(=O)N2CCC(C(=O)NCc3ccncc3)CC2)cc1	110% (inactive)	95.6% (inactive)	88.8% (inactive)	-5.45% (inactive)	94.3	88.8	-3.2% (inactive)	-8.18% (inactive)
COCC(=O)Nc1c(C(=O)Nc2ccccc2OC)oc2ccccc12	78% (inactive)	59% (inactive)	75.1% (inactive)	-7.66% (inactive)	82.8	75.1	-8.78% (inactive)	-2.79% (inactive)
CCn1cc(C(=O)O)c(=O)c2cc(F)c(N3CCNCC3)nc21	106% (inactive)	84% (inactive)	105% (inactive)	3.24% (inactive)	102	105	2.34% (inactive)	-2.33% (inactive)
c1ccc(CSc2nnc(-c3cccs3)n2Cc2ccco2)cc1	86% (inactive)	90.3% (inactive)	83.2% (inactive)	-0.12% (inactive)	83.4	83.2	1.37% (inactive)	-0.65% (inactive)
O=C(NCC12CC3CC(C1)CC(CNC(=O)N1CCCC1)(C3)C2)N1CCCC1	78% (inactive)	90.1% (inactive)	84.8% (inactive)	-4.64% (inactive)	89.5	84.8	-10.3% (inactive)	1.77% (inactive)
CCc1c(C(=O)Nc2ncn(Cc3cccc(C)c3)n2)csc1C	105% (inactive)	112% (inactive)	85.6% (inactive)	4.33% (inactive)	81.3	85.6	-2.84% (inactive)	-1.64% (inactive)
CCCCc1c(O)nc(SCC(=O)Nc2ccc3c(c2)CCC3)[nH]c1=O	96% (inactive)	79.7% (inactive)	94.8% (inactive)	10.9% (inactive)	83.9	94.8	-3.73% (inactive)	-2.91% (inactive)

Structure (SMILES)	viability [1]	viability [2]	viability [3]	differential viability (reversal) ([4]; H69AR cells + 2 uM doxorubicin)	viability [4, 7] [%]	viability [4, 8] [%]	inhibition [5]	inhibition [6]
O=C(COc1ccccc1Cl)NCCCN1CCOCC1	98% (inactive)	86.9% (inactive)	91.3% (inactive)	-0.6% (inactive)	91.9	91.3	3.15% (inactive)	-2.74% (inactive)
COc1ccccc1CN1CC(C(=O)NCc2cccnc2)CC1=O (stereo not drawn)	134% (inactive)	95.5% (inactive)	91.5% (inactive)	2.3% (inactive)	89.2	91.5	-2.99% (inactive)	3.77% (inactive)
CCn1cc(C(=O)NC2CCc3ccccc32)c(=O)c2ccc(C)nc21 (stereo not drawn)	77% (inactive)	84.3% (inactive)	81.6% (inactive)	-10.2% (inactive)	91.7	81.6	-0.13% (inactive)	5.41% (inactive)
CCCc1c(OCCCCc2nn[nH]n2)ccc(C(C)=O)c1O	77% (inactive)	67% (inactive)	84.4% (inactive)	-20.6% (inactive)	105	84.4	-1.56% (inactive)	3% (inactive)
Cc1cc(C)n(CC(=O)NC2CCCCC2)n1	113% (inactive)	114% (inactive)	98% (inactive)	12.7% (inactive)	85.3	98	-8.49% (inactive)	0.32% (inactive)
COCCNC(=O)C(c1cccs1)N(C(=O)Cn1nnc2ccccc21)c1ccccc1 (stereo not drawn)	97% (inactive)	107% (inactive)	97.2% (inactive)	3.17% (inactive)	94	97.2	-2.34% (inactive)	-5.9% (inactive)
Cc1ccc2c(c1)N(CC(=O)N1CCCCC1c1cccnc1)C(=O)CO2 (stereo not drawn)	106% (inactive)	99.8% (inactive)	95% (inactive)	-4.01% (inactive)	99	95	-2.84% (inactive)	-5.82% (inactive)
C/C(Cl)=C\Cn1c(NCCc2ccccc2)nc2c1c(=O)n(C)c(=O)n2C	86% (inactive)	78.7% (inactive)	76% (inactive)	9.38% (inactive)	66.6	76	-7.97% (inactive)	2.17% (inactive)
c1ccc(Cn2ncc3c2ncn2c(-c4ccncc4)nnc32)cc1	99% (inactive)	95.3% (inactive)	95% (inactive)	-1.95% (inactive)	96.9	95	-8.77% (inactive)	-6.77% (inactive)
O=[N+]([O-])c1cccc2cn[nH]c12	113% (inactive)	88.6% (inactive)	99.5% (inactive)	9.56% (inactive)	90	99.5	-0.91% (inactive)	1.17% (inactive)
O=C(NCc1ccco1)c1ccccc1Nc1ccc(F)cc1	80% (inactive)	97.1% (inactive)	79.2% (inactive)	5.57% (inactive)	73.6	79.2	-7.03% (inactive)	-7.09% (inactive)
Cc1cc(Oc2ccc(Cl)cc2)nc(-c2ccccc2O)n1	98% (inactive)	84.7% (inactive)	93.9% (inactive)	3.2% (inactive)	90.7	93.9	2.73% (inactive)	-7.38% (inactive)
COCCN(Cc1cc2cccc(C)c2[nH]c1=O)C(=O)c1ccccc1	95% (inactive)	118% (inactive)	102% (inactive)	7.6% (inactive)	94.1	102	-0.95% (inactive)	1.09% (inactive)
Cc1cc(C)c(NC2=NCC(=O)N2C2CCCCC2)c(C)c1	106% (inactive)	107% (inactive)	86.3% (inactive)	-5.14% (inactive)	91.5	86.3	-7.53% (inactive)	-3.09% (inactive)
CN/C(=C/[N+](=O)[O-])NCCSCc1ccc(CN(C)C)o1	116% (inactive)	87.7% (inactive)	94.2% (inactive)	-0.85% (inactive)	95	94.2	-2.47% (inactive)	4% (inactive)
CCCc1cc(=O)[nH]c(=S)[nH]1	101% (inactive)	97% (inactive)	84% (inactive)	2.76% (inactive)	81.2	84	0.78% (inactive)	0.17% (inactive)
Cc1cccc(CC(=O)Nc2c3c(nn2-c2cccc(Cl)c2)CS(=O)C3)c1 (stereo not drawn)	104% (inactive)	88.9% (inactive)	85.2% (inactive)	-10.9% (inactive)	96.1	85.2	1.3% (inactive)	-6.72% (inactive)
CN(CCNC(=O)c1ccc(N2CCCC2=O)cc1)CCc1ccccc1	72% (inactive)	99% (inactive)	101% (inactive)	8.74% (inactive)	92.6	101	-7.95% (inactive)	4.36% (inactive)
